Reference: ChEMBL document CHEMBL2046270, “The cis-4-amino-L-proline residue as a scaffold for the synthesis of cyclic and linear endomorphin-2 analogues” (J Med Chem, 2012)

Legend:
[1] = target: Mu-type opioid receptor (Cavia porcellus) (UniProt P97266); assay: Agonist activity at mu opioid receptor in Hartley guinea pig ileum assessed as inhibition of electrically-stimulated muscle contraction at 1 uM after 3 mins; assay type: functional, tissue-based
How it was run: (§1)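 Transmurally stimulated tissue (0.1 Hz; 2.0 ms pulses MVD, 0.4 ms GPI; supramaximal voltage) from male ICR mice (25−30 g) or male Hartley guinea pigs (150−400 g; ileum longitudinal muscle-myenteric plexus), in 37 °C oxygenated Krebs bicarbonate (Mg-free for MVD), tension 0.5 g MVD / 1 g GPI. Agonist in contact 3 min, then washout; percent inhibition of contraction at single concentration.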

[2] = target: Delta-type opioid receptor (Homo sapiens, UniProt P41143); assay: Displacement of [3H]-DPDPE from human delta opioid receptor expressed in HN9.10 cells after 3 hrs by scintillation counting; assay type: cell-based
How it was run: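 Membranes from transfected HN9.10 cells expressing MOR or DOR, in 50 mM Tris pH 7.4 with bacitracin, bestatin, captopril, PMSF, BSA. 50 μg membrane with 10 concentrations of test compound and 1.0 nM [3H]DAMGO (MOR) or [3H]DPDPE (DOR); nonspecific with 10 μM naloxone. 25 °C, 3 h, duplicate; GF/B filtration, scintillation counting; Ki by Cheng–Prusoff.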

[3] = target: Delta-type opioid receptor (Mus musculus) (UniProt P32300); assay: Agonist activity at delta opioid receptor in ICR mouse vas deferens assessed as inhibition of electrically-stimulated muscle contraction at 1 uM after 3 mins; assay type: functional, tissue-based; how it was run: as §1
[4] = target: Kappa-type opioid receptor (Homo sapiens, UniProt P41145); assay: Displacement of [3H]-U69593 from human kappa opioid receptor expressed in CHO cells after 60 mins by scintillation counting; assay type: cell-based
How it was run: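 Recombinant CHO cell membranes incubated 60 min at room temperature with 3 nM [3H]U69593 and varying ligand concentrations; nonspecific binding with 10 μM naloxone. Rapid filtration, liquid scintillation counting. Ki by Cheng–Prusoff; four independent experiments, each in duplicate.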

Sequence of Delta-type opioid receptor (Mus musculus) (P32300 whole entry): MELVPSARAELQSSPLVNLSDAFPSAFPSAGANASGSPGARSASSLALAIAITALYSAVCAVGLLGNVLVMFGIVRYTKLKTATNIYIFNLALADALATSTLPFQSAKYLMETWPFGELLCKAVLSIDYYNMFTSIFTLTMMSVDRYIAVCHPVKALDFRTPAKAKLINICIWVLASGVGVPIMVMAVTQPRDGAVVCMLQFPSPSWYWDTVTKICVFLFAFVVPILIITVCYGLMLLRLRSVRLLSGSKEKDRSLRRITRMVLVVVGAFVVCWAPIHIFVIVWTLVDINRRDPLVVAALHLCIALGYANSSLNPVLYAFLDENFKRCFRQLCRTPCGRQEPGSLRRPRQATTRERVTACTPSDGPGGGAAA
Sequence of Kappa-type opioid receptor (P41145 whole entry): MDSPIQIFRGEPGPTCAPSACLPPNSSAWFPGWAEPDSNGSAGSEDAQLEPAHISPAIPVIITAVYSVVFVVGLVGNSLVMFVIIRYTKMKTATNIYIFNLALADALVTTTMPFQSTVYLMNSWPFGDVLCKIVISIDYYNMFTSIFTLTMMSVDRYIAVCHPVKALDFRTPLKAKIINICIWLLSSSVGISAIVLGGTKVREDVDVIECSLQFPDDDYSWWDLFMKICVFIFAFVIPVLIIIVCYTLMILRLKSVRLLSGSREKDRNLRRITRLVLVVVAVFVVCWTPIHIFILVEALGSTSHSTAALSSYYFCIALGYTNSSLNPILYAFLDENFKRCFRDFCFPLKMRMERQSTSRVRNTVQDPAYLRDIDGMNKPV
Sequence of Delta-type opioid receptor (P41143 whole entry): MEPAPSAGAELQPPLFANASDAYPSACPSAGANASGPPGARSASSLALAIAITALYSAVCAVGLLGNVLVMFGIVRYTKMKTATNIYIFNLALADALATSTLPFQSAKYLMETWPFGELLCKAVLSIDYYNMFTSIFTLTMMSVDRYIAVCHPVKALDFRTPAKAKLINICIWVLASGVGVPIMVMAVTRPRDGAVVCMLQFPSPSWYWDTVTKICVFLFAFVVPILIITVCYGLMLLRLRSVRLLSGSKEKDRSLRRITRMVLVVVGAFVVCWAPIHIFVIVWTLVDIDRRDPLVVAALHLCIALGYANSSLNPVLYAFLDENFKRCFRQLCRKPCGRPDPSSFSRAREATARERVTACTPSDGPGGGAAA
Sequence of Mu-type opioid receptor (Cavia porcellus) (P97266 whole entry): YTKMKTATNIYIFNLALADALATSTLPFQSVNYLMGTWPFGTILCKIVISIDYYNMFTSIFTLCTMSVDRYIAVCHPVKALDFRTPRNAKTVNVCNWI

Row | SMILES | inhibition [1] | Ki [2] | inhibition [3] | Ki [4]
1 | N[C@@H](Cc1ccc(O)cc1)C(=O)N1C[C@@H]2C[C@H]1C(=O)N[C@@H](Cc1ccccc1)C(=O)N[C@@H](Cc1ccccc1)C(=O)N2 | 1.4% | Not Active | 0% | Not Active
2 | Br.NC(=O)[C@H](Cc1ccccc1)NC(=O)[C@H](Cc1ccccc1)NC(=O)[C@@H]1C[C@H](N)CN1C(=O)[C@@H](N)Cc1ccc(O)cc1 |  | Not Active | 20% | Not Active
3 | Br.N[C@H]1C[C@@H](C(=O)N[C@@H](Cc2ccccc2)C(=O)N[C@@H](Cc2ccccc2)C(=O)O)N(C(=O)[C@@H](N)Cc2ccc(O)cc2)C1 | 0% |  | 3.6% | Not Active
